# A1 apoptosis 2: blocks A1, raising caspase activity | AID 2465 | MEF A1-2A-BIM cells, caspase-Glo luminescence, 3 h; percent of clofoctol response, DMSO zero | caspase activation, % (no concentration beside the values) | 24,000 tested, under 10 active; in the data active = caspase activation above about 5.9%
#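 system = A1-2A-BIM-expressing MEF cells | quantity = 2500 MEF cells/well | dosing = 50 nL compound per well, pinned | schedule = overnight cell settling, then 3 h compound exposure, 37 °C | signal = luminescence from DEVD-luciferin Caspase-Glo reagent, 1:1 in 50 mM HEPES, 1 h RT | read-out = Caspase-3/7 activation, seen as rise in luminescence signal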
# T cruzi HTS: intracellular Trypanosoma cruzi inhibition; intracellular Trypanosoma cruzi in host cells, plate reader; activity score (inhibition), % at 5.01 µM; 22,000 tested, 4.9% active; AID 651903; in the data active = activity score above about 55%;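 also: parasites and compound incubated about four days before reading; 0% = median of neutral control wells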
# INS-1E ATP HTS: rescue of cytokine-induced death in INS-1E beta cells. INS-1E cytokine-induced death, ATP luminescence, 48 h; normalised: neutral wells 0, positive control 100. protection from cytokine-induced ATP loss, % at 10 µM. 20,000 tested, 0.1% active. AID 488910;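 active = mean replicate protection from cytokine-induced ATP loss at least 50% and at least 75% of replicates each reaching 50%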
#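 Test system: INS-1E rat cells | Quantity: 8000 cells per well | Medium: Phenol-red-free RPMI with 5% fetal bovine serum | Reagent: Cytokine cocktail of IFN-γ, TNF-α and IL-1β | Doses: One compound concentration, pin transfer | Timing: 48 h co-treatment, 10 min post-lysis read | Technique: Luminescent ATP assay (CellTiter-Glo)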
# An asterisk follows results filed as active; nt = no result shown. The entries come from a sample that favours hits as a whole.
SMILES,A1 apoptosis 2,T cruzi HTS,INS-1E ATP HTS
C[C@H]1CN([C@@H](C)CO)C(=O)c2cc(NC(=O)NC3CCCCC3)ccc2O[C@@H]1CN(C)C(=O)Nc1ccc2c(c1)OCO2,0.2,8.7,-2.3
C[C@@H]1CN([C@H](C)CO)C(=O)c2cccc(NC(=O)Nc3cccc4ccccc34)c2O[C@@H]1CN(C)Cc1ccc(-c2ccccc2)cc1,nt,61.3*,-18.7
CC(C)NC(=O)Nc1ccc2c(c1)C(=O)N([C@H](C)CO)C[C@H](C)[C@@H](CN(C)C(=O)Nc1ccccc1)O2,-1.5,-12.2,1.4
C[C@H]1CN([C@@H](C)CO)C(=O)c2cccc(NC(=O)Nc3ccc(C(F)(F)F)cc3)c2O[C@H]1CN(C)C(=O)Nc1ccccc1,-0.3,13.4,-84.0
C[C@@H]1CN([C@H](C)CO)C(=O)c2cc(NC(=O)Nc3cccc4ccccc34)ccc2O[C@@H]1CN(C)Cc1ccc2c(c1)OCO2,1.2,-5.0,-9.2
C[C@H]1CN([C@@H](C)CO)C(=O)c2cccc(NC(=O)c3cnccn3)c2O[C@@H]1CN(C)C(=O)Nc1ccc(F)cc1,-0.8,-44.8,3.4
COc1ccc(CN(C)C[C@@H]2Oc3ccc(NC(=O)Nc4ccc(C(F)(F)F)cc4)cc3C(=O)N([C@@H](C)CO)C[C@@H]2C)cc1,-2.6,40.8,-20.5
C[C@H](CO)N1C[C@H](C)[C@@H](CN(C)Cc2ccccc2)Oc2ccc(N(C)C)cc2CC1=O,-0.5,nt,nt
C[C@@H]1CN([C@H](C)CO)C(=O)c2cc(NC(=O)Cc3cn(C)c4ccccc34)ccc2O[C@H]1CN(C)Cc1ccc(-c2ccccc2)cc1,-1.5,13.0,-10.3
C[C@H]1CN([C@@H](C)CO)C(=O)c2cccc(NC(=O)c3ccc(-c4nccs4)cc3)c2O[C@@H]1CN(C)Cc1ccc(C(=O)Nc2ccccc2N)cc1,nt,75.1*,24.9
COc1ccc(CN(C)C[C@@H]2Oc3c(NC(=O)c4ccncc4)cccc3C(=O)N([C@H](C)CO)C[C@H]2C)cc1,1.3,76.3*,3.6
C[C@H](CO)N1C[C@H](C)[C@H](CN(C)C(=O)Nc2ccc(C(F)(F)F)cc2)Oc2c(NC(=O)NC3CCCCC3)cccc2C1=O,0.9,74.5*,-26.2
COc1ccc(NC(=O)N(C)C[C@@H]2OCCCC[C@H](C)Oc3ccc(NC(=O)C4CCCCC4)cc3C(=O)N([C@@H](C)CO)C[C@@H]2C)cc1,1.2,nt,nt
COc1ccc(CN(C)C[C@H]2Oc3ccc(NC(=O)Nc4c(C)noc4C)cc3C(=O)N([C@@H](C)CO)C[C@H]2C)cc1,-0.2,-25.1,-12.9
C[C@@H]1CN([C@H](C)CO)C(=O)c2cccc(N(C)C)c2O[C@H]1CN(C)C(=O)Nc1ccc2c(c1)OCO2,nt,-1.1,0.5
C[C@H](CO)N1C[C@H](C)[C@@H](CN(C)Cc2ccncc2)Oc2ccc(NC(=O)Nc3ccc(C(F)(F)F)cc3)cc2CC1=O,-0.1,nt,nt
C[C@@H]1CN([C@@H](C)CO)C(=O)c2cccc(NC(=O)c3ccc(-c4nccs4)cc3)c2O[C@@H]1CN(C)Cc1ccc(C(F)(F)F)cc1,0.6,69.7*,-65.1
COc1ccc(NC(=O)Nc2ccc3c(c2)C(=O)N([C@H](C)CO)C[C@H](C)[C@@H](CN(C)C(=O)Nc2ccc(C(F)(F)F)cc2)OCCCC[C@@H](C)O3)cc1,nt,68.7*,-16.5
O=C(N/N=C/c1ccccc1OCCO)c1ccccc1O,-0.2,-19.0,-25.1
C[C@@H]1CN([C@@H](C)CO)C(=O)c2cccc(NC(=O)CCCCCC(=O)Nc3ccccc3N)c2O[C@H]1CN(C)Cc1ccc(Cl)c(Cl)c1,nt,79.6*,6.9
C[C@H](CO)N1C[C@H](C)[C@H](CN(C)S(=O)(=O)c2ccc(F)cc2)Oc2ccc(NC(=O)Nc3cccc4ccccc34)cc2CC1=O,0.3,10.3,-1.2
C[C@@H]1CCCCO[C@H](CN(C)Cc2ccc(C(F)(F)F)cc2)[C@@H](C)CN([C@@H](C)CO)C(=O)c2cc(NC(=O)Nc3cccc4ccccc34)ccc2O1,0.7,nt,nt
C[C@H]1CN([C@@H](C)CO)C(=O)c2cc(NC(=O)Cn3cnnn3)ccc2O[C@@H]1CN(C)Cc1ccncc1,0.4,3.0,2.1
C[C@@H]1CN([C@H](C)CO)C(=O)c2cccc(NC(=O)c3ccncc3)c2O[C@H]1CN(C)Cc1ccc(C(F)(F)F)cc1,2.0,78.7*,1.7
C[C@@H]1CN([C@@H](C)CO)C(=O)c2cccc(NC(=O)c3cnccn3)c2O[C@H]1CN(C)Cc1ccc(C(F)(F)F)cc1,-1.5,15.4,-1.3
SMILES,A1 apoptosis 2,T cruzi HTS,INS-1E ATP HTS
COc1ccc(S(=O)(=O)N(C)C[C@@H]2OCCCC[C@H](C)Oc3ccc(NC(=O)CCC(F)(F)F)cc3C(=O)N([C@H](C)CO)C[C@H]2C)cc1,-0.3,nt,nt
C[C@H]1CN([C@@H](C)CO)C(=O)c2cccc(NC(=O)NC3CCCCC3)c2O[C@@H]1CN(C)C(=O)Nc1ccc(C(F)(F)F)cc1,0.3,28.8,-34.4
C[C@@H]1CN([C@@H](C)CO)C(=O)c2cc(NC(=O)Cc3cn(C)c4ccccc34)ccc2O[C@H]1CN(C)Cc1ccc(C(F)(F)F)cc1,-1.7,81.9*,-23.9
C[C@H](CO)N1C[C@H](C)[C@H](CN(C)S(=O)(=O)c2ccc(F)cc2)Oc2c(NC(=O)CCCCCC(=O)Nc3ccccc3N)cccc2C1=O,nt,63.4*,7.2
C[C@@H]1CN([C@@H](C)CO)C(=O)c2cccc(NC(=O)c3nc4ccccc4s3)c2O[C@H]1CN(C)Cc1ccc2c(c1)OCO2,-1.0,61.2*,-25.2
C[C@@H]1CN([C@H](C)CO)C(=O)Cc2cc(NC(=O)Nc3ccc(F)cc3)ccc2O[C@H]1CN(C)Cc1ccc2c(c1)OCO2,0.1,6.6,-2.2
C[C@@H]1CN([C@@H](C)CO)C(=O)Cc2cc(NS(=O)(=O)c3ccc(F)cc3)ccc2O[C@@H]1CN(C)S(=O)(=O)c1ccc(Cl)cc1,nt,65.1*,-12.4
COc1ccc(S(=O)(=O)N(C)C[C@@H]2Oc3ccc(NC(=O)Nc4ccccc4)cc3C(=O)N([C@H](C)CO)C[C@@H]2C)cc1,nt,-0.9,nt
C[C@@H]1CN([C@@H](C)CO)C(=O)c2cccc(NC(=O)C3CCCCC3)c2O[C@@H]1CN(C)S(=O)(=O)c1ccccc1,nt,56.7*,-1.9
C[C@@H]1CN([C@H](C)CO)C(=O)Cc2cc(NC(=O)Nc3ccc(C(F)(F)F)cc3)ccc2O[C@@H]1CN(C)Cc1ccc(Oc2ccccc2)cc1,0.7,79.8*,-35.0
C[C@@H]1CN([C@@H](C)CO)C(=O)c2cccc(NC(=O)C3CC3)c2O[C@H]1CN(C)Cc1ccc(Oc2ccccc2)cc1,-1.4,63.1*,-68.4
COc1cc2c(cc1OC)CN(C(=O)[C@H]1[C@@H]3C(=O)O[C@@H](c4ccccc4)[C@@H](c4ccccc4)N3[C@@H](c3ccc(OCCO)cc3)[C@]13C(=O)Nc1ccccc13)CC2,0.9,nt,nt

# Screens from PubChem BioAssay.
